Test results from ChEMBL document CHEMBL1138002, “Synthesis and biological evaluation of thiazolidine-2,4-dione and 2,4-thione derivatives as inhibitors of translation initiation” (2004).

What was measured:
Assay type in all cases: functional
A549 [1] = test: Inhibition of human lung cancer cell line (A549) growth by 50% in sulforhodamine-B assay
Procedure, shortened: (§1)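 Human A549 lung cancer cells; growth inhibition read by sulforhodamine B assay, staining cellular protein content. GI50 taken as concentration needed to inhibit 50% of cell proliferation. DMSO negative control, troglitazone (TRO) positive control; mean ± SD from three determinations.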

[2] = Ratio of intensity of phosphorylation of phosphorylated eIF2a to the intensity of the total eIF2a was determined
Procedure, shortened: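 Cells exposed to drug at 5 µM; extracts analysed by Western blot with phospho-Ser51-specific rabbit anti-eIF2a and mouse monoclonal total eIF2a antibodies, quantified by infrared imaging. Phospho/total eIF2a intensity ratio normalized to DMSO; TRO positive, DMSO negative control; mean ± SD of three determinations.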

A549 [3] = test: Inhibition of human lung cancer cell line (A549) by 50% in sulforhodamine B assay; procedure, shortened: as §1

Row | GI50 (A549 [1]) [µM] | GI50 (A549 [3]) [µM] | Compound | Ratio [2]
1 | 4 |  | O=C1NC(=S)S/C1=C\c1cc(-c2ccccc2)ccc1OCc1ccccc1 | 2.35
2 | 2 |  | CC(C)(C)c1ccc(-c2ccc(OCc3ccccc3)c(/C=C3\SC(=S)NC3=O)c2)cc1 | 1.37
3 | 7 |  | O=C1NC(=S)S/C1=C\c1cc(Br)ccc1OCc1ccccc1 | 1.4
4 | 2 |  | CC(C)(C)c1ccc(-c2ccc(OCc3ccccc3)c(/C=C3\SC(=O)NC3=O)c2)cc1 | 1.16
5 | 9 |  | O=C1NC(=S)S/C1=C\c1cc(F)ccc1OCc1ccccc1 | 5.02
6 | 5 |  | O=C1NC(=S)S/C1=C\c1cc([N+](=O)[O-])ccc1OCc1ccccc1 | 3.49
7 | 2 |  | O=C1NC(=O)/C(=C/c2cc(-c3ccccc3)ccc2OCc2ccccc2)S1 | 0.76
8 | 13 |  | O=C1NC(=S)S/C1=C\c1ccccc1OCc1ccccc1 | 1.17
9 | 5 |  | O=C1NC(=S)S/C1=C\c1cc(Cl)ccc1OCc1ccccc1 | 1.76
10 | 6 |  | Cc1ccc(OCc2ccccc2)c(/C=C2\SC(=S)NC2=O)c1 | 4.15
11 | 7 |  | COc1ccc(OCc2ccccc2)c(/C=C2\SC(=S)NC2=O)c1 | 0.94

Second part, the compound before the results:

Row | Compound | GI50 (A549 [1]) [µM] | GI50 (A549 [3]) [µM] | Ratio [2]
12 | O=C1NC(=S)S/C1=C\c1cc(N2CCOCC2)ccc1OCc1ccccc1 | 5 |  | 0.92
13 | O=C1NC(=O)/C(=C/c2cc(F)ccc2OCc2ccccc2)S1 | 4 |  | 0.72
14 | O=C1NC(=O)/C(=C/c2cc([N+](=O)[O-])ccc2OCc2ccccc2)S1 | 14 |  | 0.89
15 | COc1ccc(OCc2ccccc2)c(/C=C2\SC(=O)NC2=O)c1 | 14 |  | 0.98
16 | O=C1NC(=O)/C(=C/c2cc(Cl)ccc2OCc2ccccc2)S1 | 5 |  | 4.52
17 | CC(C)(C)c1ccc(OCc2ccccc2)c(CC2SC(=O)NC2=O)c1 (stereo not given) |  | 12 | 0.79
18 | O=C1NC(=O)/C(=C/c2cc(Br)ccc2OCc2ccccc2)S1 | 5 |  | 4.05
19 | Cc1ccc(OCc2ccccc2)c(/C=C2\SC(=O)NC2=O)c1 | 8 |  | 1.94
20 | CC(C)(C)c1ccc(OCc2ccccc2)c(/C=C2\SC(=O)NC2=O)c1 | 2 |  | 6.98
21 | O=C1NC(=S)S/C1=C\c1cc(N2CCCCC2)ccc1OCc1ccccc1 | 3 |  | 0.75
22 | O=C1NC(=S)SC1Cc1cc(Cl)ccc1OCc1ccccc1 (stereo not given) | 29 |  | 1.25
23 | CC(C)(C)c1ccc(OCc2ccccc2)c(/C=C2\SC(=S)NC2=O)c1 | 7 |  | 1.97
24 | Cc1c(C)c2c(c(C)c1O)CCC(C)(COc1ccc(CC3SC(=O)NC3=O)cc1)O2 (stereo not given) [TROGLITAZONE] |  | 15 | 2.12
25 | O=C1NC(=O)/C(=C/c2ccccc2OCc2ccccc2)S1 | 35 |  | 0.92
